Reference: ChEMBL document CHEMBL4665656, “Toxicity, bioactivity, release of HS in vivo and pharmaco-kinetics of HS-donors with thiophosphamide structure” (Eur J Med Chem, 2019)
Calls of active or inactive are those of the source. The rule behind the calls is not given here.

Tests used:
[1] = Toxicity in Wistar rat assessed as effect on platelet level at 0.01 mmol/kg, ip, administered daily for 14 days (reference value: 8.57 10^9/L); settings: in vivo, 336 h, time 14 day
[2] = Induction of H2S generation assessed as half life at 150 uM incubated at 22 degC and pH 8 by fluorescence spectrophotometry; format: functional
Procedure, shortened: (§1)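 Donor at 150 µM final, mixed with 200 µM sulfonyl-azide fluorescent probe in buffer/acetonitrile (1:9) at set pH. Cuvette held in a water bath at 22 °C or 37 °C, with fluorescence read three times at intervals. H2S was quantified from a Na2S standard curve (0–200 µM, probe 200 µM).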

[3] = Toxicity in Wistar rat assessed as large and inflamed nucleus in spleen at 0.01 mmol/kg, ip administered for 14 days; format: organism-based; settings: in vivo, 336 h, time 14 day
Procedure, shortened: (§2)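 Wistar rats (6/group) dosed ip daily for 14 days with compound in 10% DMSO; vehicle controls received 10% DMSO. Liver, kidney and spleen were fixed in 4% glutaraldehyde, sectioned, H-E stained and examined microscopically.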

MCF7 = assay: Cytotoxicity in human MCF-7 cells assessed as growth inhibition incubated for 24 hrs by MTT assay; format: functional, cell-based; settings: MCF7, 24 h
Procedure, shortened: (§3)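 Cells were grown in RPMI 1640 with 10% FBS at 37 °C and 10% CO2, seeded at 6×10^3 cells/well. Exposure was 24 h, with viability by MTT, in triplicate cultures. IC50 was reported as mean ± SD.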

HepG2 = assay: Cytotoxicity in human HePG2 cells assessed as growth inhibition incubated for 24 hrs by MTT assay; format: functional, cell-based; settings: HepG2, 24 h; procedure, shortened: as §3
HeLa = assay: Cytotoxicity in human HeLa cells assessed as growth inhibition incubated for 24 hrs by MTT assay; format: functional, cell-based; procedure, shortened: as §3
[4] = Induction of H2S generation assessed as Cmax Induction of H2S generation assessed as Cmax at 150 uM incubated at 37 degC and pH 8 by fluorescence spectrophotometry; format: functional; procedure, shortened: as §1
[5] = Induction of H2S generation assessed as half life at 150 uM incubated at 37 degC and pH 5 by fluorescence spectrophotometry; format: functional; procedure, shortened: as §1
[6] = Induction of H2S generation assessed as Cmax at 150 uM incubated at 37 degC and pH 5 by fluorescence spectrophotometry; format: functional; procedure, shortened: as §1
H9c2 [7] = assay: Cardioprotective activity against H2O2- induced toxicity in rat H9c2 cells assessed as increase in survival rate at 50 uM incubated for 8 hrs co-treated with 50 uM H2O2 measured after 24 hrs by MTT assay relative to control; format: functional
Procedure, shortened: (§4)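 H9c2 cardiomyocytes injured with H2O2 (50, 200 or 400 µM) for 8 h together with compound (10–100 µM). Survival rate measured against the H2O2 model group. Six independent experiments, mean ± sd.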

[8] = Induction of H2S generation assessed as Cmax at 150 uM incubated at 22 degC and pH 1.2 by fluorescence spectrophotometry; format: functional; procedure, shortened: as §1
[9] = Toxicity in zebra fish assessed as survival rate at 0.5 uM measured after 120 hpf by microscopic analysis; parameters: species or system Danio rerio; settings: zebrafish
Procedure, shortened: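 Wild-type AB zebrafish embryos were checked at 4 hpf, and normally developed ones were used. There were 100 embryos per group, split into three replicates, one per well in 200 µL solution under sealing film. Mortality was recorded at 24–168 hpf. Vehicle control was DMF diluted 1:1000. Values are mean ±SD of three independent experiments.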

[10] = Toxicity in Wistar rat assessed as damaged glomeruli, marked gaps and swollen proximal convoluted tubules at 0.01 mmol/kg, ip administered for 14 days; format: organism-based; settings: in vivo, 336 h, time 14 day; procedure, shortened: as §2
[11] = Induction of H2S generation assessed as Cmax at 150 uM incubated at 22 degC and pH 7.4 by fluorescence spectrophotometry; format: functional; procedure, shortened: as §1
RAW264.7 = assay: Anti-inflammatory activity in mouse RAW264.7 cells assessed as inhibition of LPS-induced NO production preincubated for 4 hr followed by LPS addition and measured after 24 hrs relative to control; format: functional, cell-based; settings: dose 100.0 µM, time 28.0 hrs
Procedure, shortened: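 RAW264.7 cells exposed to LPS 1 µg/mL with compound (20 and 100 µM) for 24 h. Nitrite in medium measured by Griess reagent, […], against a sodium nitrite standard curve (0–100 µM). Four parallel groups, mean ± SD.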

[12] = Induction of H2S generation assessed as half life at 150 uM incubated at 37 degC and pH 8 by fluorescence spectrophotometry; format: functional; procedure, shortened: as §1
H9c2 [13] = assay: Cardioprotective activity against H2O2- induced toxicity in rat H9c2 cells assessed as increase in survival rate at 50 uM incubated for 8 hrs co-treated with 200 uM H2O2 measured after 24 hrs by MTT assay relative to control; format: functional; procedure, shortened: as §4
[14] = Toxicity in Wistar rat assessed as effect on WBC level at 0.01 mmol/kg, ip, administered daily for 14 days (reference value: 5.82 10^9/L); settings: in vivo, 336 h, time 14 day
[15] = Induction of H2S generation assessed as half life at 150 uM incubated at 22 degC and pH 7.4 by fluorescence spectrophotometry; format: functional; procedure, shortened: as §1
[16] = Retention time of compound in serum by LC-MS analysis; format: physicochemical, cell-free
Procedure, shortened: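 Compound incubated in PBS pH 7.4 or in serum, sampled every 12 h over 36 h, and analysed by LC-MS for parent and product peaks.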

WI-38 = assay: Cytotoxicity in human W138 cells assessed as growth inhibition incubated for 24 hrs by MTT assay; format: cell-based; settings: WI-38, 24 h; procedure, shortened: as §3
A549 = assay: Cytotoxicity in human A549 cells assessed as growth inhibition incubated for 24 hrs by MTT assay; format: functional, cell-based; settings: A549, 24 h; procedure, shortened: as §3
[17] = Toxicity in Wistar rat assessed as effect on RBC level at 0.01 mmol/kg, ip, administered daily for 14 days (reference value: […]); settings: in vivo, 336 h, time 14 day
H9c2 [18] = assay: Cardioprotective activity against H2O2- induced toxicity in rat H9c2 cells assessed as effect on cell morphology at 50 uM incubated for 8 hrs co-treated with 50 uM H2O2 measured after 24 hrs […]; format: functional, cell-based
Procedure, shortened: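 H9c2 cells in 24-well plates treated with H2O2 (50, 200 or 400 µM) for 8 h plus compound 50 µM, 24 h total. Cells were stained with Giemsa for 30 min and morphology examined by microscopy.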

[19] = Induction of H2S generation assessed as half life at 150 uM incubated at 22 degC and pH 1.2 by fluorescence spectrophotometry; format: functional; procedure, shortened: as §1
[20] = Toxicity in zebra fish embryo assessed as decrease in spontaneous movement at 5 uM measured after 24 hpf by microscopic analysis; parameters: species or system Danio rerio; settings: zebrafish
Procedure, shortened: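 Normal AB embryos were exposed to compound or DMF vehicle (1:1000) from 4 to 24 hpf. Ten embryos per group were chosen at random. Spontaneous movement was recorded for 5 min under a stereoscopic dissecting microscope and expressed as frequency per min. Values are mean ±SD of three independent experiments.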

[21] = Toxicity in Wistar rat assessed as congested central venous and hepatic sinuses and swollen hepatocytes at 0.01 mmol/kg, ip administered for 14 days; format: organism-based; settings: in vivo, 336 h, time 14 day; procedure, shortened: as §2
[22] = Toxicity in Wistar rat assessed as effect on hemoglobin level at 0.01 mmol/kg, ip, administered daily for 14 days (reference value: 98 g/l); settings: in vivo, 336 h, time 14 day
[23] = Induction of H2S generation assessed as Cmax at 150 uM incubated at 37 degC and pH 1.2 by fluorescence spectrophotometry; format: functional; procedure, shortened: as §1

Structure (SMILES) | Activity [1] | T1/2 [2] [min] | Activity [3] | IC50 (MCF7) [µM] | IC50 (HepG2) [µM] | IC50 (HeLa) [µM] | Cmax [4] [µM] | T1/2 [5] [min] | Cmax [6] [µM] | Activity (H9c2 [7]) [%] | Cmax [8] [µM] | Activity [9] | Activity [10] | Cmax [11] [µM] | Activity (RAW264.7) | T1/2 [12] [min] | Activity (H9c2 [13]) [%] | Activity [14] | T1/2 [15] [min] | Retention_time [16] [min] | further results
S=P1(c2ccccc2)NCCCO1 (stereo not drawn) | 628 10^9/L | 35.1 | Toxic | 752 | 629 | 826 | 35.1 | 36.6 | 35.8 | 17.1 | 25 | Non-Toxic | Toxic | 25.1 | Dose-dependent effect | 34.9 | 13.9 | 3.23 10^9/L | 36.8 | 9.647 | IC50 (WI-38): 720 µM; IC50 (A549): 886 µM; Activity [17]: 8.42 10^12/L; Activity (H9c2 [18]): Active; T1/2 [19]: 35 min; Activity [20]: Toxic; Activity [21]: Toxic; Activity [22]: 190 g/L; Cmax [23]: 34.8 µM
O=C([O-])[C@H](Cc1cc2ccccc2[nH]1)NP([O-])(=S)c1ccccc1.[Li+].[Li+] (stereo partly drawn) | 530 10^9/L | 8.54 | Toxic | 838 | 315 | 712 | 124 | 2.9 | 124 | 25.5 | 118 | Non-Toxic | Toxic | 117 | Dose-dependent effect | 7.85 | 30.1 | 4.01 10^9/L | 6.97 | 8.06 | IC50 (WI-38): 724 µM; IC50 (A549): 433 µM; Activity [17]: 5.98 10^12/L; Activity (H9c2 [18]): Active; T1/2 [19]: 2.97 min; Activity [20]: Toxic; Activity [21]: Toxic; Activity [22]: 168 g/L; Cmax [23]: 124 µM
